# T cruzi growth-1: T. cruzi proliferation inhibition. T. cruzi beta-gal in NIH3T3, GalScreen luminescence, 90 h. inhibition, % at 8.34 µM. actives 5.9% (n = 77,000);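 active = mean inhibition above about 93%, with at least 55% of replicates each passing it, limit read from the data, passing the limit was not always enough; inconclusive = only one of those two conditions holds; inactive = neither condition holds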
# KDM4C inh: KDM4C (human) demethylase inhibition; Q9H3R0; GST-KDM4C 2-372, H3K9me3 peptide, LANCE TR-FRET; inhibition, % at 12.5 µM; actives 0.15% (n = 96,000); AID 720574;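 active = mean replicate inhibition above about 25%, with at least 55% of replicates also reaching it, limit read from the data, passing the limit was not always enough; inconclusive = only one of those two conditions met; inactive = neither condition met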
#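 material = GST-tagged GASC-1 (JMJD2C) catalytic fragment, aa 2-372 | amount = enzyme final amount 10 nM | medium = HEPES buffer, pH 7.5, plus ascorbate | also added = H3K9me3 peptide substrate, Fe(II), 2-oxoglutarate | dosing = single dose | times = 30 min demethylation and 1 h detection at room temperature | detection = LANCE TR-FRET | read-out basis = Fall in 671/618 emission ratio as inhibition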
# IDH1 R132H inh: IDH1 R132H (human) inhibition; inhibition, % at 10 µM; IDH1 R132H reductase, diaphorase/resazurin fluorescence, 60 min; actives 0.18% (n = 70,000); O75874; in the data active = inhibition above about 34%; inconclusive = no clear call, values can overlap the other calls; inactive = below about 11%;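 also: 0% = DMSO and 100% = no enzyme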
# Target sequence (O75874 whole entry R132H): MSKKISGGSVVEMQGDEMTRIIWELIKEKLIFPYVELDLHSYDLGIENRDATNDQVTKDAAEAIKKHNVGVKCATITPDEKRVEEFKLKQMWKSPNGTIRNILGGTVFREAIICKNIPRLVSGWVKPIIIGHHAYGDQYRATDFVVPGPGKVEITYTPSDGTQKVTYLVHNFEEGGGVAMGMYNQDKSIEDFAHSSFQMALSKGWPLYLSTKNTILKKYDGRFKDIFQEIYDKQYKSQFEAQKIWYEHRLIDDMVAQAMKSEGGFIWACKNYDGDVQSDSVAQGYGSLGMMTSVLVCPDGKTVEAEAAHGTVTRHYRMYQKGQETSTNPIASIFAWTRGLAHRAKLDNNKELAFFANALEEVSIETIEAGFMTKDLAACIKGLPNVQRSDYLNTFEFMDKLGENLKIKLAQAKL
# Pf Dd2 growth: P. falciparum Dd2 growth inhibition. SYBR Green, 72 h; hits give low values. activity change, % at 10 µM. actives 2.3% (n = 94,000). AID 1159554; in the data active = activity change below about -80%; inconclusive = no clear call, values can overlap the other calls
# T cruzi growth-2: Trypanosoma cruzi proliferation inhibition; AID 651739; inhibition, % at 8.35 µM; T. cruzi beta-gal in NIH3T3, GalScreen luminescence, 90 h; shares compounds with T cruzi growth-1; actives 72% (n = 5,600);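 active = mean replicate inhibition above about 95% and at least 55% of replicates individually reaching it, limit read from the data; inconclusive = only one of the two criteria is met; inactive = neither criterion is met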
# T cruzi growth-3: blocks T. cruzi growth in NIH3T3 host cells | shares compounds with T cruzi growth-1 | T. cruzi beta-gal in NIH3T3, GalScreen luminescence, 90 h | inhibition, % at 2.09 µM | actives 21% (n = 5,600);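 active = mean inhibition above about 95%, with at least 55% of replicates also reaching it, limit read from the data; inconclusive = meets just one of the two conditions; inactive = meets neither condition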;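 also: plate controls were neutral control median for no effect and positive control median for full effect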
# NIH3T3 tox: NIH/3T3 (mouse) viability loss. AID 651742. cytotoxicity (signal decrease), % at 8.35 µM. actives 14% (n = 5,600). NIH/3T3 viability, CellTiter-Glo ATP luminescence, 90 h. shares compounds with T cruzi growth-1;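 active = mean signal decrease across replicates above about 35% based on untreated-well scatter, with enough replicates individually passing, limit read from the data; inconclusive = no rule stated though some were filed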;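 also: 0% = median of neutral control wells and 100% = median of positive control wells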
# NIH3T3 tox 2: kills mouse NIH/3T3 fibroblasts. shares compounds with T cruzi growth-1. NIH/3T3 viability, CellTiter-Glo ATP luminescence, 90 h. inhibition, % at 24.9 µM. actives 56% (n = 5,600). AID 651744;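 active = mean loss of cell viability signal at or above a set limit, and enough replicates individually reaching it; inconclusive = meets only the mean limit or only the replicate share; inactive = meets neither condition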;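 also: 0% = median of neutral control wells and 100% = median of positive control wells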
# Numbers without * were called inactive; ? = inconclusive; nt = not tested or not shown. In the library only some 5.9% were active in any assay of this set; here they are far more common.
SMILES,T cruzi growth-1,KDM4C inh,IDH1 R132H inh,Pf Dd2 growth,T cruzi growth-2,T cruzi growth-3,NIH3T3 tox,NIH3T3 tox 2
Cc1ccc(S(=O)(=O)N(C)C[C@H]2OCCCC[C@H](C)Oc3ccc(NS(=O)(=O)c4cccs4)cc3C(=O)N([C@H](C)CO)C[C@H]2C)cc1,109*,-2,nt,-75,103*,16,-37,-15
COc1cccc(C#Cc2ccc([C@H]3[C@@H](C#N)N[C@@H]3CO)cc2)c1,98*,-1,nt,-29,100*,101*,19,54*
O=C(CCn1c(=S)[nH]c2c(sc3ccccc32)c1=O)NC1CCCCC1,nt,nt,0,nt,nt,nt,nt,nt
COc1cccc(-c2ccc([C@H]3[C@@H](CO)N(C(=O)c4ccccn4)[C@H]3C#N)cc2)c1,?,-6,nt,-51,98*,117*,-3,99*
COc1ccc(C(Nc2cccc(C)n2)c2ccc3ccc(C)nc3c2O)c(OC)c1OC (stereo unspecified),nt,nt,0,nt,nt,nt,nt,nt
OC[C@@H]1[C@H](c2ccc(C#CC3(O)CCCC3)cc2)[C@@H]2CN(Cc3cccnc3)CCCCN12,101*,0,nt,-4,107*,91,19,23
CCCNC(=O)N1[C@@H](CO)[C@H](c2ccccc2)[C@@H]1CNC(=O)c1cccc(F)c1,102*,-1,nt,-45,-3,12,-19,-2
CNC(=O)CN(c1cc(C)ccc1OC)S(C)(=O)=O,nt,nt,1,nt,nt,nt,nt,nt
COc1ccc(-c2cc(C)nc(SCC(=O)N3c4ccccc4Sc4ccccc43)n2)cc1,nt,nt,0,nt,nt,nt,nt,nt
CN1C(=O)c2cc(NC(=O)c3cnccn3)ccc2OC[C@H]2O[C@@H](CC(=O)N[C@@H]3CCN(Cc4ccccc4)C3)CC[C@@H]21,nt,3,nt,-3,nt,nt,nt,nt
C[C@H]1CN([C@@H](C)CO)C(=O)c2cccc(NC(=O)NC3CCCCC3)c2O[C@H]1CN(C)Cc1ccc(C(=O)Nc2ccccc2N)cc1,?,1,nt,-74,101*,?,-16,?
Cc1ccc(S(=O)(=O)Nc2ccc3c(c2)C(=O)N([C@H](C)CO)C[C@H](C)[C@H](CN(C)CC2CC2)OCCCC[C@H](C)O3)cc1,?,-1,nt,-28,?,48,-15,13
COc1ccccc1NC(=O)N1CCCCN2[C@H](CO)[C@@H](c3ccc(C#CC4CCCC4)cc3)[C@@H]2C1,102*,-1,nt,-15,98*,68,26,105*
O=C(CSc1n[nH]c(-c2ccc(Cl)cc2)n1)Nc1c(F)cc(F)cc1Br,nt,nt,0,nt,nt,nt,nt,nt
C[C@@H]1CCCCO[C@H](CN(C)S(=O)(=O)c2ccccc2)[C@@H](C)CN([C@H](C)CO)C(=O)c2cc(NC(=O)Nc3ccc(C(F)(F)F)cc3)ccc2O1,115*,0,-1,-75,?,-28,13,2
Cc1ccnc(SCC(=O)Nc2ccccc2C)n1,nt,nt,0,nt,nt,nt,nt,nt
O=C(COc1ccc2ccccc2c1Br)Nc1ccccc1C(=O)NC1CCCCC1,nt,nt,0,nt,nt,nt,nt,nt
C[C@@H]1CN([C@H](C)CO)C(=O)Cc2cc(N(C)C)ccc2O[C@@H]1CN(C)Cc1ccc2c(c1)OCO2,-17,1,-1,30,nt,nt,nt,nt
COc1cccc(C#Cc2ccc3c(c2)O[C@H](CN(C)C(C)=O)[C@@H](C)CN([C@@H](C)CO)S3(=O)=O)c1,?,-1,0,-60,102*,51,12,49*

# Bioassay records (PubChem BioAssay)
